In brackets after ≈: the same amount, converted by molar mass.
Columns and labels:
[1] = Cytotoxicity against human KB-3-1 cells at 150 uM after 72 hrs by MTT assay; assay type: cell-based; settings: read-out: GI
Plasmodium falciparum = assay: Antimalarial activity against cycloguanil-resistant Plasmodium falciparum CDC1 assessed as inhibition of ring stage parasitaemia after 48 hrs by Giemsa staining; assay type: functional, organism-based; settings: CDC1, 48 h
Outline: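 Sorbitol-synchronized ring-stage culture (0.5% parasitemia, 4% hematocrit type O human RBC) in RPMI 1640 with 10% heat-inactivated type O human serum, HEPES, glutamine, NaHCO3, hypoxanthine, gentamycin; 5% CO2/5% O2/90% N2, 37 °C. Samples from DMSO stock diluted in medium, 1% DMSO final; 48 h. Proliferation counted on Giemsa thin films, 10,000 erythrocytes per film, triplicate. Quinine as control.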

[2] = Cytotoxicity against human KB-3-1 cells after 72 hrs by MTT assay; assay type: cell-based; settings: KB 3-1, 72 h
Outline: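 KB-3-1 cells grown in RPMI 1640 with 10% newborn calf serum, glutamine, kanamycin, 5% CO2, 37 °C. 1.0 × 10^4 cells per well, then sample added in medium containing 2% DMSO; 72 h at 37 °C. MTT (2 mg/mL in PBS) added afterwards; growth inhibition from absorbance at 540 nm. Mitomycin C as positive control.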

Row | SMILES | inhibition at 72 h, 150 µM [1] [%] | IC50 (Plasmodium falciparum) | IC50 [2] [µg/mL] | IC90 (Plasmodium falciparum) [µg/mL]
1 | COC(=O)C1=CO[C@@H](O[C@@H]2O[C@H](COC(C)=O)[C@@H](O)[C@H](O)[C@H]2O)[C@H]2[C@@H]1C=C[C@@]21C=C([C@H](O)c2ccc(O)cc2)C(=O)O1 | 4.3 | 4100 nM |  | 
2 | CO[C@@]12[C@H](COC(N)=O)C3=C(C(=O)C(C)=C(N)C3=O)N1C[C@@H]1N[C@@H]12 [MITOMYCIN] |  |  | 0.1 (≈ 0.299 µM) | 
3 | COC(=O)C1=CO[C@@H](O[C@@H]2O[C@H](COC(C)=O)[C@@H](O)[C@H](O)[C@H]2O)[C@H]2[C@@H]1C=C[C@@]21C=C([C@H](O)c2ccc(O)c(OC)c2)C(=O)O1 | 9.3 | 100 nM |  | 
4 | COC(=O)C1=CO[C@@H](O[C@@H]2O[C@H](CO)[C@@H](O)[C@H](O)[C@H]2O)[C@H]2[C@@H]1C=C[C@@]21C=C([C@H](O)c2ccc(O)cc2)C(=O)O1 | 13.4 | 800 nM |  | 
5 | COC(=O)C1=CO[C@@H](O[C@@H]2O[C@H](CO)[C@@H](O)[C@H](O)[C@H]2O)[C@H]2[C@@H]1C=C[C@@]21C=C(C(=O)c2ccc(O)c(OC)c2)C(=O)O1 [DEHYDROMETHOXYGAERTNEROSIDE] | 6.1 | 40 nM |  | 
6 | COC(=O)C1=CO[C@@H](O[C@@H]2O[C@H](CO)[C@@H](O)[C@H](O)[C@H]2O)[C@H]2[C@@H]1C=C[C@@]21C=C([C@H](O)c2ccc(O)c(OC)c2)C(=O)O1 | 13.1 | 21900 nM |  | 
7 | C=C[C@H]1CN2CC[C@H]1C[C@H]2[C@H](O)c1ccnc2ccc(OC)cc12 [QUININE] |  | 0.04 µg/mL |  | 0.09 (≈ 0.277 µM)
